Residue numbers refer to the chain shown, from its start.
Legend:
[1] = target: T1, P450 2B4 E474D (Oryctolagus cuniculus, UniProt P00178, E474D); experiment: Inhibition of 7-EFC O-deethylation by imidazole inhibitors; assay type: biochemical, rabbit (Oryctolagus cuniculus)
T1 sequence (P00178 with tags, fused parts or gaps E474D limits assumed): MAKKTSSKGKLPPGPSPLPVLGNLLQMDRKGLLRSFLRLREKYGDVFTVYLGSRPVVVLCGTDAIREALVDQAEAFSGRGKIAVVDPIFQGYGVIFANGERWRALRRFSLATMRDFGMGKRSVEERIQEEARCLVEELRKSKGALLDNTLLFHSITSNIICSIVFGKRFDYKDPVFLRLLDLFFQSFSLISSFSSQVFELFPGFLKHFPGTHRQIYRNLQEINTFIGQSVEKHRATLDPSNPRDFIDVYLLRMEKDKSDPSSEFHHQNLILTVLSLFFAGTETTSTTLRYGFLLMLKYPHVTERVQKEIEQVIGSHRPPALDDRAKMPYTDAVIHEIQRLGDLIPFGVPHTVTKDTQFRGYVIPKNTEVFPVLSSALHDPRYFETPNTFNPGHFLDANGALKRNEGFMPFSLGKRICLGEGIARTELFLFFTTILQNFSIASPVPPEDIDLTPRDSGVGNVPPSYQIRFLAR

[2] = target: T2, P450 2B4 H172F (Oryctolagus cuniculus, UniProt P00178, H172F); experiment: Spectral binding titration of imidazole ligands; set-up: species or system rabbit (Oryctolagus cuniculus); details: 2B4 H172F versus wild type
T2 sequence (P00178 with tags, fused parts or gaps H172F limits assumed): T1 sequence (P00178 with tags, fused parts or gaps E474D limits assumed) with H153F, D455E
Summary of the method: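 Protein was the His-tagged 2B4dH construct (single mutants or wild type), expressed in TOPP3 cells and Ni-NTA purified. Spectra 350–700 nm recorded after serial 5 μl additions of 100 μM 4-CPI or bifonazole. Ks came from a tight-binding equation fit, and the 4-CPI/bifonazole Ks ratio was calculated.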

[3] = target: T3, P450 2B4 E474Q (Oryctolagus cuniculus, UniProt P00178, E474Q); experiment: Inhibition of 7-EFC O-deethylation by imidazole inhibitors; assay type: biochemical, rabbit (Oryctolagus cuniculus)
T3 sequence (P00178 with tags, fused parts or gaps E474Q limits assumed): T1 sequence (P00178 with tags, fused parts or gaps E474D limits assumed) with D455Q

[4] = target: T4, P450 2B4 L437A (Oryctolagus cuniculus, UniProt P00178, L437A); experiment: as above; assay type: biochemical, rabbit (Oryctolagus cuniculus); details: rabbit, pH 7.4, probe 7-EFC (50 μM), O-deethylation
T4 sequence (P00178 with tags, fused parts or gaps L437A limits assumed): T1 sequence (P00178 with tags, fused parts or gaps E474D limits assumed) with L418A, D455E

[5] = target: T5, P450 2B4 H172Q (Oryctolagus cuniculus, UniProt P00178, H172Q); experiment: as above; assay type: biochemical, rabbit (Oryctolagus cuniculus)
T5 sequence (P00178 with tags, fused parts or gaps H172Q limits assumed): T1 sequence (P00178 with tags, fused parts or gaps E474D limits assumed) with H153Q, D455E

[6] = target: T6, P450 2B4 H172A (Oryctolagus cuniculus, UniProt P00178, H172A); experiment: as above; assay type: biochemical, rabbit (Oryctolagus cuniculus)
T6 sequence (P00178 with tags, fused parts or gaps H172A limits assumed): T1 sequence (P00178 with tags, fused parts or gaps E474D limits assumed) with H153A, D455E

[7] = target: T7, P450 2B4 wild type (Oryctolagus cuniculus, UniProt P00178); experiment: as above; assay type: biochemical, rabbit (Oryctolagus cuniculus)
T7 sequence (P00178 with tags, fused parts or gaps limits assumed): T1 sequence (P00178 with tags, fused parts or gaps E474D limits assumed) with D455E

[8] = target: T1, P450 2B4 E474D; assay type: biochemical, rabbit (Oryctolagus cuniculus)
[9] = target: T2, P450 2B4 H172F
[10] = target: T2, P450 2B4 H172F; remark: listed apart in the source
[11] = target: T6, P450 2B4 H172A; assay type: biochemical, rabbit (Oryctolagus cuniculus)
[12] = test system: P450 2B4 mutants; assay type: biochemical, rabbit (Oryctolagus cuniculus); details: each mutant except the inactive H172F
[13] = target: T5, P450 2B4 H172Q; assay type: biochemical, rabbit (Oryctolagus cuniculus)

| SMILES | IC50 [1] [nM] | Ks (spectral dissociation constant) higher than wild type 2B4 [2] | IC50 [3] [nM] | IC50 at 10 min [4] [nM] | IC50 [5] [nM] | IC50 [6] [nM] | IC50 [7] [nM] | decrease (change) in kcat versus wild type [8] [fold] | substrate turnover (activity) [9] | kcat [10] [s⁻¹] | decrease (change) in kcat versus wild type [11] | change in KM versus wild type [12] [fold] | decrease (change) in kcat versus wild type [13] |
| --- | --- | --- | --- | --- | --- | --- | --- | --- | --- | --- | --- | --- | --- |
| c1ccc(-c2ccc(C(c3ccccc3)n3ccnc3)cc2)cc1 (stereo not drawn) [Bifonazole, bifonazole] | 620 | ~ 20 times | 810 | 50 | 760 | 580 | 900 |  |  |  |  |  |  |
| CCOc1ccc2c(C(F)(F)F)cc(=O)oc2c1 [7-EFC, 7-ethoxy-4-(trifluoromethyl)coumarin] |  |  |  |  |  |  |  | > 20 | inactive | 0 |  |  |  |
| COc1ccc2c(C(F)(F)F)cc(=O)oc2c1 [7-MFC, 7-methoxy-4-(trifluoromethyl)coumarin] |  |  |  |  |  |  |  |  | inactive | 0 | ~ 2 fold | < 2 | ~ 2 fold |

Source: article PMC3911823 (The FEBS journal, 2011)
